Test [1] addresses T1, Leukotriene B4 receptor 1 (Homo sapiens, UniProt Q15722). The test can be described thus: Binding affinity for Leukotriene B4 (LTB4) receptor. The method, boiled down: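 Human blood neutrophils (dextran sedimentation, Ficoll-paque, hypotonic lysis without BSA), 4 × 10⁶ cells with 0.6 nM [³H]LTB₄ ± test compound in 1 mL HBSS, 0 °C for 45 min; 30 μM NDGA present in some assays. Glass-fibre filtration with ice-cold HBSS washes.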

The species entered for test [2] is Homo sapiens. The test can be described thus: Tested for the ability to inhibit Leukotriene B4 (LTB4) induced degranulation. In kind it is functional, organism-based. A digest of the protocol: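 Human neutrophils (3 × 10⁶ in 1 mL HBSS) pretreated with 5 μg cytochalasin B for 5 min at 37 °C, then with test compound for 7 min, then stimulated with 5 × 10⁻⁸ M LTB₄ for 2 min. MPO in pellet and supernatant read spectrophotometrically (o-dianisidine/peroxide). Release is expressed as percent of total MPO after subtracting basal.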

Test [3] concerns the target Leukotriene B4 receptor (Homo sapiens, UniProt Q9NPC1+Q15722). The test can be described thus: Inhibition of Leukotriene B4 (LTB4) induced chemotaxis. In kind it is functional.
Test [4] addresses T1, Leukotriene B4 receptor 1. The test can be described thus: Binding affinity towards Leukotriene B4 (LTB4) Receptor. Experiment conducted in the absence of NDGA. A digest of the protocol: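 Human neutrophils isolated with dextran sedimentation, Ficoll-paque and BSA-free hypotonic lysis. 4 × 10⁶ cells incubated with 0.6 nM [³H]LTB₄ ± test compound in 1 mL HBSS at 0 °C for 45 min, no NDGA. Bound ligand separated by glass-fibre filtration. Specific binding is total minus binding not displaced by 0.1 μM unlabeled LTB₄.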

Test [5] is filed under the species Homo sapiens. The experiment in a line: Tested for the ability to inhibit Leukotriene B4 (LTB4) induced chemotaxis. Test compound added to upper and lower wells. In kind it is functional, organism-based. The method, boiled down:
(§1)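 Test compound is placed in both upper and lower wells. After 90 min at 37 °C, migrated cells in the lower well are Coulter-counted. Inhibition is computed after subtracting the HBSS random-migration mean.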

In test [6] the test system is Canis lupus familiaris. The experiment in a line: In vivo activity for oral administration using LTB4-induced canine intradermal chemotaxis assay.
For test [7], the species on record is Homo sapiens. The experiment in a line: Inhibition of fMLP-induced chemotaxis. In kind it is functional, organism-based.
The species named for test [8] is Homo sapiens. The experiment in a line: Inhibition of 12-(R)-hydroxyeicosatetraenoic acid (HETE)-induced chemotaxis. The test is classed as functional, organism-based.
In test [9] the test system is Cavia porcellus. The experiment in a line: In vivo […] (oral) SCOA-induced colitis activity of the compound. In kind it is functional. A digest of the protocol:
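Guinea pig colitis induced under light anesthesia by a single intrarectal enema of 4% acetic acid. Oral dosing 30 min before induction. Colonic MPO activity measured after 24 h. ED50 is in mg/kg.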

In test [10] the test system is Cavia porcellus. The test can be described thus: In vivo activity for topical application using LTB4-induced […] intradermal chemotaxis assay. In kind it is functional.
Test [11] has as its system Mus musculus. The test can be described thus: In vivo murine (intracolonic) SCOA-induced colitis activity of the compound. The test is classed as functional. The method, boiled down:
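Mouse colitis induced under light anesthesia by a single intrarectal enema of 3% acetic acid. Test compound given intrarectally 1 h before and 1 h after instillation. Colonic MPO assessed at 24 h. ED50 is in mg/kg.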

The species entered for test [12] is Homo sapiens. The experiment in a line: Tested for the ability to inhibit Leukotriene B4 (LTB4) induced chemotaxis. (Test compound added to upper and lower wells.). In kind it is functional, organism-based. The method, boiled down:
as §1

Test [13] is filed under the species Homo sapiens. The experiment in a line: Inhibition of fMLP-induced degranulation in the PMN degranulation assay. In kind it is functional, organism-based.
The subject of test [14] is Mus musculus. The experiment in a line: In vivo murine epidermal inflammation for topical application. In kind it is functional. The method, boiled down: (§2)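 PMA (25 μg) in acetone applied to the dorsal surface of one mouse ear, with vehicle on the other ear. Test compound applied topically with the PMA in acetone. At 18 h, ears were removed and weighed. Edema is weight gain versus the contralateral ear, and MPO was also assayed. ED50 is in mg.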

Test [15] concerns HL-60. The experiment in a line: Inhibitory activity against PGE-2 production in HL60s. The test is classed as functional, cell-based. The note with it: Homo sapiens.
Test [16] is filed under the species Homo sapiens. The experiment in a line: Potency against LTB4 binding to its receptor on eosinophils. The test is classed as functional, organism-based.
The species entered for test [17] is Homo sapiens. The test can be described thus: Potency against LTB4-induced eosinophil chemotaxis. The test is classed as functional, organism-based.
Test [18] deals with HL-60. The experiment in a line: Inhibitory activity against LTB4 production in HL60s. In kind it is functional, cell-based. The note with it: Homo sapiens.
The species named for test [19] is Homo sapiens. The test can be described thus: Inhibitory activity against LTB4 production in PMNs. In kind it is functional, organism-based.
For test [20], the species on record is Homo sapiens. The test can be described thus: Inhibitory activity against HETE-induced chemotaxis. In kind it is functional, organism-based.
The subject of test [21] is Canis lupus familiaris. The test can be described thus: In vivo activity for intravenous administration using LTB4-induced canine intradermal chemotaxis assay.
The subject of test [22] is Mus musculus. The experiment in a line: Compound measured by topical application using Murine epidermal inflammation assay. The test is classed as functional. The method, boiled down: as §2
Test [23] relates to Cavia porcellus. The test can be described thus: In vivo guinea pig (oral) SCOA-induced colitis activity of the compound.
The test system of test [24] is Cavia porcellus. The test can be described thus: In vivo activity for intravenous administration using LTB4-induced guinea pig intradermal chemotaxis assay.
The subject of test [25] is Cavia porcellus. The test can be described thus: In vivo activity for oral administration using LTB4-induced guinea pig intradermal chemotaxis assay.
For test [26], the species on record is Homo sapiens. The experiment in a line: Tested for the ability to inhibit Leukotriene B4 (LTB4) induced chemotaxis. (Test compound added to upper and lower wells). In kind it is functional, organism-based. The method, boiled down:
as §1

pIC50: −log10 of the molar value.

Broadly, the pIC50 is −log10 of the IC50, conventionally taken in molar units. The low end stands for a high IC50, the high end for a low IC50. One may read the IC50 as the point on the concentration scale where inhibition reaches its midpoint.

T1 sequence (Q15722 whole entry): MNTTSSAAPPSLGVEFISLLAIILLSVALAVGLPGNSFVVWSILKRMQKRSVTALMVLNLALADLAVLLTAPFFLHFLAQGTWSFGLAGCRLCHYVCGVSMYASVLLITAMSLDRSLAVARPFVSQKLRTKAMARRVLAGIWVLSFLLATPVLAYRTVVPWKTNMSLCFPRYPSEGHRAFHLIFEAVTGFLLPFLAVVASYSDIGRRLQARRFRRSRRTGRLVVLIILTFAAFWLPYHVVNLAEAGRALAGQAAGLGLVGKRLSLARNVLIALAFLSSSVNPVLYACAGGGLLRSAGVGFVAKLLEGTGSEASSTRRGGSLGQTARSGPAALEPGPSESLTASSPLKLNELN

`CCCc1c(OCCCOc2ccc(C(N)=O)c(OC)c2CCC)ccc2c1OC(C(=O)O)CC2` (stereo not given): the negative logarithm of the IC50 (pIC50) was 6.85 in test [1] and 6.04 in [2] (Homo sapiens). Besides, the IC50 in test [3] was found to be 0.35 µM.

In the case of `CCCc1c(OCCCOc2ccc(-c3cocn3)c(OC)c2CCC)ccc2c1OC(C(=O)O)CC2` (stereo not given), the pIC50 in [1] was 7.00; in test [2] (Homo sapiens) it was 6.64. The IC50 in test [3] is 0.43 µM.

For the molecule `CCCc1c(OCCCOc2ccc(-c3cscn3)c(OC)c2CCC)ccc2c1OC(C(=O)O)CC2` (stereo not given), the figures for the pIC50 in test [1] and in test [2] (Homo sapiens) were 7.03 and 7.05, respectively. Also, in test [3], the IC50 stood at 0.287 µM.

`CCCc1c(OCCCOc2ccc(-c3csc(N)n3)c(OC)c2CCC)ccc2c1OC(C(=O)O)CC2` (stereo not given) gave a pIC50 in [1] of 6.49. The IC50 in test [3] turned out to be 1.5 µM.

For `CCCc1c(OCCCOc2ccc(-c3csc(SCc4ccccc4)n3)c(OC)c2CCC)ccc2c1OC(C(=O)O)CC2` (stereo not given), the pIC50 in [1] is 5.24. The IC50 in [3] is over 10 µM.

`CCCc1c(OCCCOc2ccc(-c3coc(C)n3)c(OC)c2CCC)ccc2c1OC(C(=O)O)CC2` (stereo not given) had a pIC50 in test [1] of 5.96. The same molecule showed an IC50 in test [3] of over 10 µM.

With `CCCc1c(OCCCOc2ccc(-c3cc[nH]n3)c(OC)c2CCC)ccc2c1OC(C(=O)O)CC2` (stereo not given), in test [1], the pIC50 was 6.21. In [3], this molecule returned a concentration for half-maximal inhibition (IC50) of 1.2 µM.

In the case of `CCCc1c(OCCCOc2ccc(-c3csc(S)n3)c(OC)c2CCC)ccc2c1OC(C(=O)O)CC2` (stereo not given), the pIC50 in [1] was 6.05; in test [2] (Homo sapiens) it was 5.92. In test [3], this molecule showed an IC50 of 0.52 µM.

Turning to `CCCc1c(OCCCOc2ccc(-c3csc(OC)n3)c(OC)c2CCC)ccc2c1OC(C(=O)O)CC2` (stereo not given), the negative logarithm of the IC50 (pIC50) in [1] is 5.94. The molecule further had a concentration for half-maximal inhibition (IC50) in test [3] of over 10 µM.

Molecule `CCCc1c(OCCCOc2ccc(-c3csc(SC)n3)c(OC)c2CCC)ccc2c1OC(C(=O)O)CC2` (stereo not given) had a pIC50 in test [1] of 5.55. In test [3], this molecule came in with an IC50 of 18.6 µM.

With `CCCc1c(OCCCOc2ccc(-c3cscn3)c(OC)c2CC2CC2)ccc2c1OC(CCC(=O)O)CC2` (stereo not given), the pIC50 was 7.91 in [4], 8.15 in [2] (Homo sapiens) and 7.31 in test [5].

In [1], `CCCc1c(OCCCOc2ccc(-c3ccno3)c(OC)c2CCC)ccc2c1OC(C(=O)O)CC2` (stereo not given) had a pIC50 of 6.11. The IC50 in test [3] is 1.6 µM.

`CCCc1c(OCCCOc2ccc(-c3c[nH]cn3)c(OC)c2CCC)ccc2c1OC(C(=O)O)CC2` (stereo not given) showed a negative logarithm of the IC50 (pIC50) in test [1] of 6.28. For the same molecule, the IC50 in test [3] is 1.2 µM.

In the case of `CCCc1c(OCCCOc2ccc(-c3c[nH]nn3)c(OC)c2CCC)ccc2c1OC(C(=O)O)CC2` (stereo not given), the pIC50 is 8.28 in test [4], 6.89 in test [2] (Homo sapiens) and 7.06 in [5].

On to `C=CCc1c(OCCCOc2ccc3c(c2CCC)OC(C(=O)O)CC3)ccc(-c2cscn2)c1OC` (stereo not given), for which the pIC50 in test [1] was 7.60; in test [2] (Homo sapiens) it was 7.64. This molecule also returned an IC50 in test [3] of 0.11 µM.

On to `CCCc1c(OCCCOc2ccc(-c3c[nH]c(SCc4ccccc4)n3)c(OC)c2CCC)ccc2c1OC(C(=O)O)CC2` (stereo not given), for which the pIC50 in test [4] is 6.12; in test [5], 6.37.

For the molecule `CCCc1c(OCCCOc2ccc(-c3cscn3)c(OC)c2CC2CC2)cccc1OCC(=O)O`, the values for the pIC50 in [4], in test [2] (Homo sapiens) and in [5] were 7.81, 6.66 and 6.44, respectively.

As to `CCCc1c(OCCCOc2ccc(-c3cscn3)c(OC)c2CCC)ccc2c1OC(CCC(=O)O)CC2` (stereo not given), the pIC50 in [1] is 7.59; in [2] (Homo sapiens), 7.15. In addition, the IC50 in test [3] was found to be 1.54 µM.

With `CCCc1c(OCCCOc2ccc(-c3cscn3)c(OC)c2CC2CC2)ccc2c1OC(C(=O)O)CC2` (racemic), the ED50 in test [6] came to 0.2 mg/kg; in [9] it was 2.3 mg/kg; in [10] it was 18 ng; in test [11] (Mus musculus, read-out: ED50), 7.1 mg/kg. For the same molecule, the pIC50 in [7] is 5.85; in test [8], 6.97; in [12] (Homo sapiens) it was 7.17; in test [13], 5.23; in test [2] (Homo sapiens), 7.32.

Regarding `CCCc1c(OCCCOc2ccc(-c3cscn3)c(OC)c2CC2CC2)ccc2c1OC(C(=O)O)CC2` (stereo in doubt; 35), the ED50 came out at 0.8 mg in [14]; 0.74 mg/kg in [6]; 3.4 mg/kg in test [9]; 70 ng in test [10]; 12 mg/kg in test [11]; 0.02 mg/kg in test [21]. In addition, the pIC50 in [15] was 6.03; in [16], 8.59; in test [17], 8.05; in test [18], 6.18; in test [19] it was 6.28; in test [20], 6.97. Also, the pIC50 in test [12] was 7.05; in [2], 7.24.

Consider `CCCc1c(OCCCOc2ccc(-c3cscn3)c(OC)c2CC2CC2)ccc2c1OC(C(=O)O)CC2` (stereo in doubt; -/-35), for which the ED50 was 0.98 mg in test [22], 5.9 mg/kg in test [9], 98 ng in test [10] and 11.7 mg/kg in [11]. The pIC50 in test [2] is 7.10.

For the molecule `CCCc1c(OCCCOc2ccc(C(C)=O)c(OC)c2CCC)ccc2c1OC(C(=O)O)CC2` (stereo not given) [SC-41390], the ED50 in test [23] came to 20 mg/kg; in test [24] it was 0.5 mg/kg; in test [10], 340 ng; in [11] (Mus musculus, read-out: ED50), 28 mg/kg; in test [25] it was 1.7 mg/kg. The values for the negative-log IC50 (pIC50) in [26] and in test [2] (Homo sapiens) were 6.08 and 6.04, respectively.

(Values after ChEMBL document CHEMBL1128264, “Second-generation leukotriene B4 receptor antagonists related to SC-41930: heterocyclic replacement of the methyl ketone pharmacophore” (J Med Chem, 1995).)
